Results taken from ChEMBL document CHEMBL1121825, “A potent, new, sedative--hypnotic agent: 5,7-dihydro-5,5,7,7-tetramethyl-3-(3-nitrophenyl)furo[3,4-e]-as-triazine 4-oxide” (J Med Chem, 1981).

What was measured:
Mus musculus [1] = experiment: Ability to reinduce anesthesia in mice as a measure of in vivo sedative-hypnotic activity; assay type: functional
Procedure, shortened: (§1)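 Male Royal Hart mice (20–25 g) were anesthetized with hexobarbital 70.0 mg/kg iv. While they were regaining the righting reflex, compound was given ip. Reinduction was scored as loss of righting reflex for 10 min. ED50 (mg/kg) is the dose reinducing anesthesia in 50% of mice, estimated by probit analysis (Miller–Tainter).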

Mus musculus [2] = experiment: Tested for ability to reinduce anesthesia in mice when administered intraperitoneally as a measure of in vivo sedative-hypnotic activity; D represents Toxic; assay type: functional, organism-based; procedure, shortened: as §1
[3] = Acute toxicity in rats after 72 hours of administration perorally; assay type: organism-based; settings: rat, in vivo, po
Procedure, shortened: (§2)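 Male Wistar rats (130–160 g) dosed orally; lethality read at 2 h and 72 h. LD50 (mg/kg) derived by probit analysis (Miller–Tainter), using a minimum of 20 animals per drug.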

[4] = Acute toxicity in mice after 2 hours administration perorally; assay type: organism-based; settings: mouse, in vivo, po
Procedure, shortened: (§3)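 Male Royal Hart mice (20–25 g) dosed intraperitoneally or orally; deaths scored at 2 h and 72 h. LD50 (mg/kg) estimated by probit analysis (Miller–Tainter), with at least 20 animals per drug.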

Mus musculus [5] = experiment: Compound was tested for tonic convulsions when administered perorally; assay type: functional; settings: po
Procedure, shortened: (§4)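 Groups of five male Royal Hart mice (20–25 g) received test drug ip or orally 1 h before seizure induction with SaH 41-178 (50.0 mg/kg ip). ED50 is the dose preventing tonic convulsions or death in 50% of animals, by probit analysis.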

Rattus norvegicus [6] = experiment: Righting reflex effect in rats when the compound was administered perorally; settings: po
Mus musculus [7] = experiment: Righting reflex effect in mice when the compound was administered perorally; assay type: functional; settings: po
Procedure, shortened: (§5)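 Modified Irwin behavioral screen in male Royal Hart mice (20–25 g), dosed ip or orally, observed for 2 h after dosing. ED50 (mg/kg) estimated by probit analysis (Miller–Tainter), or evaluation at the highest nontoxic dose used. At least 20 animals per drug; ± SE.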

[8] = Acute toxicity in mice after 2 hours administration ip; assay type: organism-based; settings: mouse, in vivo; procedure, shortened: as §3
Monkey [9] = experiment: Sleep latency in cebus monkey sleep was determined; shortened (65-85% at the threshold sleep-inducing dose); assay type: functional
[10] = Acute toxicity in rats after 2 hours of administration perorally; assay type: organism-based; settings: rat, in vivo, po; procedure, shortened: as §2
Mus musculus [11] = experiment: Ataxia effect in mice when the compound was administered po; assay type: functional; procedure, shortened: as §5
Felis catus = experiment: Tested to induce segmental reflexes in cat when given at a dose of 1-4 mg/Kg intravenously; Caused respiratory failure and death; assay type: organism-based; settings: in vivo, iv
Procedure, shortened: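 Chloralose-anaesthetised intact cats. The monosynaptic patellar reflex was evoked by solenoid-hammer tendon tap and the knee jerk recorded. The polysynaptic flexor reflex was recorded as tibialis anticus contraction on electrical popliteal nerve stimulation.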

Mus musculus [12] = experiment: Compound was tested for rotarod motor coordination in mice when administered intravenously; assay type: functional; settings: iv
Mus musculus [13] = experiment: Compound was tested for tonic convulsions when administered intraperitoneally; assay type: functional; settings: ip; procedure, shortened: as §4
Mus musculus [14] = experiment: Prehensile effect in mice when the compound was administered perorally; assay type: functional; settings: po
Procedure, shortened: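 Oral dosing of male Royal Hart mice (20–25 g), scored by a modified Irwin behavioural screen. ED50 (mg/kg) estimated by probit analysis; at least 20 animals per drug.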

Mus musculus [15] = experiment: Righting reflex effect in mice when the compound was administered intraperitoneally; assay type: functional; settings: ip; procedure, shortened: as §5
Mus musculus [16] = experiment: Ataxia effect in mice when the compound was administered ip; assay type: functional; procedure, shortened: as §5
[17] = Acute toxicity in mice after 72 hours administration ip; assay type: organism-based; settings: mouse, in vivo; procedure, shortened: as §3
Rattus norvegicus [18] = experiment: Ataxia effect in rats when the compound was administered perorally; settings: po
Mus musculus [19] = experiment: Compound was tested for mortality in mice when administered intravenously; assay type: functional; settings: iv
Mus musculus [20] = experiment: Compound was tested for rotarod motor coordination in mice when administered perorally; assay type: functional; settings: po
Procedure, shortened: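 Modified Dunham–Miya rotarod test. Groups of five male Royal Hart mice (20–25 g) were trained on a 15 rpm corrugated rod for 60–90 s, then retested 30 and 60 min after drug or saline (ip or oral). Percent change in riding time versus controls; ED50 is the dose giving a 50% decrease, by probit analysis.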

Mus musculus [21] = experiment: Prehensile effect in mice when the compound was administered intravenously; assay type: functional; settings: iv
Mus musculus [22] = experiment: Hypomotility effect in mice when the compound was administered intraperitoneally; assay type: functional; settings: ip; procedure, shortened: as §5
Rattus norvegicus [23] = experiment: Hypomotility effect in rats when administered perorally; settings: po
[24] = Acute toxicity in mice after 72 hours administration perorally; assay type: organism-based; settings: mouse, in vivo, po; procedure, shortened: as §3
Monkey [25] = experiment: Tested for its activity towards cebus monkey sleep relative to methaqualone at 3-9 hours of duration; 4-64 times potent; assay type: functional
Mus musculus [26] = experiment: Reinduction of anesthesia in mice when administered perorally was tested; assay type: functional; settings: po

## CC1(C)OC(C)(C)c2c1nnc(-c1cccc(F)c1)[n+]2[O-]
Mus musculus [1]
  ED50: 74.9 mg/kg

## Cc1nnc(-c2ccccn2)nc1C
Mus musculus [2]
  ED50: Toxic

## CC1(C)OC(C)(C)c2c1nnc(-c1cccc(C(F)(F)F)c1)[n+]2[O-]
Mus musculus [1]
  ED50: 66.7 mg/kg

## CC1(C)OC(C)(C)c2c1nnc(-c1ccccc1)[n+]2[O-]
Mus musculus [1]
  ED50: 163 mg/kg

## CC1(C)OC(C)(C)c2nc(-c3ccccn3)nnc21
Mus musculus [1]
  ED50: 21 mg/kg

## CC1(C)OC(C)(C)c2nc(-c3ccc(Cl)cn3)nnc21
Mus musculus [1]
  ED50: 66.7 mg/kg

## CC1(C)OC(C)(C)c2nc(-c3cccc([N+](=O)[O-])c3)nnc21
Mus musculus [1]
  ED50: 68.8 mg/kg

## Cc1ccc(-c2nnc3c([n+]2[O-])C(C)(C)OC3(C)C)cc1C
Mus musculus [1]
  ED50: 133 mg/kg

## CC1(C)OC(C)(C)c2c1ncc(-c1ccccc1)[n+]2[O-].Cl
Mus musculus [1]
  ED50: 1000 mg/kg

## CC1(C)OC(C)(C)c2c1nnc(-c1cccc([N+](=O)[O-])c1)[n+]2[O-]
[3]
  LD50 at 72 h: > 800 mg/kg
[4]
  LD50 at 2 h: > 400 mg/kg
Mus musculus [5]
  ED50: > 1000 mg/kg
Rattus norvegicus [6]
  ED50: 118 mg/kg
Mus musculus [7]
  ED50: 55 mg/kg
[8]
  LD50 at 2 h: > 400 mg/kg
Monkey [9]
  Sleep latency: 65%
[10]
  LD50 at 2 h: > 800 mg/kg
Mus musculus [11]
  ED50: 39 mg/kg
Felis catus
  Activity: Caused respiratory failure and death
Mus musculus [12]
  ED50: 51 mg/kg
Mus musculus [13]
  ED50: 54 mg/kg
Mus musculus [14]
  ED50: 54 mg/kg
Mus musculus [1]
  ED50: 72 mg/kg
Mus musculus [15]
  ED50: 123 mg/kg
Mus musculus [16]
  ED50: 130 mg/kg
[17]
  LD50 at 72 h: > 235 mg/kg
Rattus norvegicus [18]
  ED50: 39 mg/kg
Mus musculus [19]
  ED50: 54 mg/kg
Mus musculus [20]
  ED50: > 1000 mg/kg
Mus musculus [21]
  ED50: 125 mg/kg
Mus musculus [22]
  ED50: 50 mg/kg
Rattus norvegicus [23]
  ED50: 37 mg/kg
[24]
  LD50 at 72 h: > 400 mg/kg
Monkey [25]
  Relative potency: 4
Mus musculus [26]
  ED50: 72 mg/kg

## CC1(C)OC(C)(C)c2nc(Cc3ccccc3)nnc21
Mus musculus [1]
  ED50: 25 mg/kg

## CCCc1nc(-c2ccccn2)nnc1C
Mus musculus [2]
  ED50: Toxic

## CC1(C)OC(C)(C)c2nc(-c3cccnc3)nnc21
Mus musculus [1]
  ED50: 28.1 mg/kg

## CC1(C)NC(C)(C)c2c1nnc(-c1ccccc1)[n+]2[O-]
Mus musculus [1]
  ED50: 1000 mg/kg

## CC1(C)OC(C)(C)c2nc(-c3cccc[n+]3[O-])nnc21
Mus musculus [1]
  ED50: 138 mg/kg

## CC1(C)OC(C)(C)c2nc(-c3cccc(C(F)(F)F)c3)nnc21
Mus musculus [1]
  ED50: 500 mg/kg

## CCOC(=O)c1nnc(-c2ccccn2)nc1O
Mus musculus [2]
  ED50: Toxic

## CC1(C)OC(C)(C)c2c1nnc(-c1ccc(F)cc1)[n+]2[O-]
Mus musculus [1]
  ED50: 500 mg/kg

## CC1(C)OC(C)(C)c2nc(-c3ccccc3)nnc21
Mus musculus [1]
  ED50: 167 mg/kg
